Test results as given in ChEMBL document CHEMBL4038284, “Synthesis of novel quinoline-based 4,5-dihydro-1H-pyrazoles as potential anticancer, antifungal, antibacterial and antiprotozoal agents” (Eur J Med Chem, 2017).

Columns and labels:
Format in all cases: functional
[1] = test system: CCRF-CEM; assay: Growth inhibition of human CCRF-CEM cells incubated for 48 hrs by sulforhodamine B assay
Procedure, shortened: (§1)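 NCI 60-line screen. Cells in RPMI-1640 with 5% FBS and 2 mM L-glutamine, preincubated 24 h, then time-zero plates TCA-fixed. Compounds from DMSO stocks given at five final concentrations (100, 10, 1.0, 0.1, 0.01 µM) for 48 h at 37 °C, 5% CO2. Cells fixed with 10% TCA, SRB-stained, read at 515 nm. GI50 is the concentration giving 50% lower net protein increase versus control.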

[2] = test system: HL-60(TB); assay: Growth inhibition of human HL-60(TB) cells incubated for 48 hrs by sulforhodamine B assay; settings: HL-60, 48 h; procedure, shortened: as §1
[3] = test system: K562; assay: Growth inhibition of human K562 cells incubated for 48 hrs by sulforhodamine B assay; settings: K562, 48 h; procedure, shortened: as §1
[4] = test system: RPMI-8226; assay: Growth inhibition of human RPMI8226 cells incubated for 48 hrs by sulforhodamine B assay; settings: RPMI-8226, 48 h; procedure, shortened: as §1
[5] = test system: HOP-62; assay: Growth inhibition of human HOP62 cells incubated for 48 hrs by sulforhodamine B assay; settings: HOP-62, 48 h
Procedure, shortened: (§2)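 NCI five-dose SRB assay (100, 10, 1.0, 0.1, 0.01 µM) with 48 h exposure in RPMI-1640 with 5% FBS and 2 mM L-glutamine. Cells fixed with TCA and stained with SRB, read at 515 nm. GI50 is the concentration where [(Ti−Tz)/(C−Tz)]×100 = 50.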

[6] = test system: NCI-H226; assay: Growth inhibition of human NCI-H226 cells incubated for 48 hrs by sulforhodamine B assay; settings: NCI-H226, 48 h; procedure, shortened: as §1
[7] = test system: NCI-H322M; assay: Growth inhibition of human NCI-H322M cells incubated for 48 hrs by sulforhodamine B assay
Procedure, shortened: (§3)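 Five-dose NCI SRB assay at 100, 10, 1.0, 0.1 and 0.01 μM for 48 h at 37 °C, 5% CO2. Medium was RPMI-1640 with 5% FBS and 2 mM glutamine. Time-zero plates were TCA-fixed at compound addition, A515 read after SRB staining. GI50 was solved from [(Ti−Tz)/(C−Tz)]×100 = 50. Values beyond the tested range are given as > or <.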

[8] = test system: COLO 205; assay: Growth inhibition of human COLO205 cells incubated for 48 hrs by sulforhodamine B assay; settings: COLO 205, 48 h; procedure, shortened: as §2
[9] = test system: HCC 2998; assay: Growth inhibition of human HCC2998 cells incubated for 48 hrs by sulforhodamine B assay; settings: HCC 2998, 48 h, read-out: LC50 (the source's name); procedure, shortened: as §1
[10] = test system: HCT-116; assay: Growth inhibition of human HCT116 cells incubated for 48 hrs by sulforhodamine B assay; settings: HCT-116, 48 h; procedure, shortened: as §2
[11] = test system: HT-29; assay: Growth inhibition of human HT-29 cells incubated for 48 hrs by sulforhodamine B assay; settings: HT-29, 48 h; procedure, shortened: as §3
[12] = test system: KM12; assay: Growth inhibition of human KM12 cells incubated for 48 hrs by sulforhodamine B assay; settings: KM12, 48 h; procedure, shortened: as §3
[13] = test system: SF-268; assay: Growth inhibition of human SF268 cells incubated for 48 hrs by sulforhodamine B assay; settings: SF-268, 48 h; procedure, shortened: as §3
[14] = test system: SF-539; assay: Growth inhibition of human SF539 cells incubated for 48 hrs by sulforhodamine B assay; settings: SF-539, 48 h
Procedure, shortened: (§4)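 NCI-60 panel cells grown in RPMI-1640 with 5% FBS and 2 mM L-glutamine, preincubated 24 h at 37 °C/5% CO2. Time-zero plates were TCA-fixed at compound addition. DMSO stocks were diluted in medium and tested at five final concentrations (100, 10, 1.0, 0.1, 0.01 µM) for 48 h. Cells were TCA-fixed, stained with SRB and read at 515 nm. GI50 = 50% lower net protein increase versus control.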

[15] = test system: U-251; assay: Growth inhibition of human U251 cells incubated for 48 hrs by sulforhodamine B assay; settings: U-251, 48 h; procedure, shortened: as §4
[16] = test system: Malme-3M; assay: Growth inhibition of human MALME-3M cells incubated for 48 hrs by sulforhodamine B assay; procedure, shortened: as §3
[17] = test system: SK-MEL-28; assay: Growth inhibition of human SK-MEL-28 cells incubated for 48 hrs by sulforhodamine B assay; settings: SK-MEL-28, 48 h; procedure, shortened: as §4
[18] = test system: SK-MEL-5; assay: Growth inhibition of human SK-MEL-5 cells incubated for 48 hrs by sulforhodamine B assay; settings: SK-MEL-5, 48 h; procedure, shortened: as §1
[19] = test system: UACC-62; assay: Growth inhibition of human UACC62 cells incubated for 48 hrs by sulforhodamine B assay; settings: UACC-62, 48 h; procedure, shortened: as §1
[20] = test system: IGROV-1; assay: Growth inhibition of human IGROV1 cells incubated for 48 hrs by sulforhodamine B assay; settings: IGROV-1, 48 h; procedure, shortened: as §1
[21] = test system: OVCAR-4; assay: Growth inhibition of human OVCAR4 cells incubated for 48 hrs by sulforhodamine B assay; settings: OVCAR-4, 48 h; procedure, shortened: as §3
[22] = test system: OVCAR-8; assay: Growth inhibition of human OVCAR8 cells incubated for 48 hrs by sulforhodamine B assay; settings: OVCAR-8, 48 h; procedure, shortened: as §3
[23] = test system: SK-OV-3; assay: Growth inhibition of human SKOV3 cells incubated for 48 hrs by sulforhodamine B assay; settings: SK-OV-3, 48 h; procedure, shortened: as §1
[24] = test system: 786-0; assay: Growth inhibition of human 786-0 cells incubated for 48 hrs by sulforhodamine B assay; settings: 786-0, 48 h; procedure, shortened: as §2
[25] = test system: A498; assay: Growth inhibition of human A498 cells incubated for 48 hrs by sulforhodamine B assay; settings: A498, 48 h; procedure, shortened: as §1
[26] = test system: TK-10; assay: Growth inhibition of human TK10 cells incubated for 48 hrs by sulforhodamine B assay; settings: TK-10, 48 h; procedure, shortened: as §1
[27] = test system: UO-31; assay: Growth inhibition of human UO31 cells incubated for 48 hrs by sulforhodamine B assay; settings: UO-31, 48 h; procedure, shortened: as §4
[28] = test system: DU-145; assay: Growth inhibition of human DU145 cells incubated for 48 hrs by sulforhodamine B assay; settings: DU-145, 48 h; procedure, shortened: as §2
[29] = test system: MDA-MB-231; assay: Growth inhibition of human MDA-MB-231 cells incubated for 48 hrs by sulforhodamine B assay; settings: MDA-MB-231, 48 h; procedure, shortened: as §3
[30] = test system: T47D; assay: Growth inhibition of human T47D cells incubated for 48 hrs by sulforhodamine B assay; procedure, shortened: as §4
[31] = read-out: LC50 (the source's name)

COc1ccc(C(=O)/C=C/c2cccc(Nc3ccnc4cc(Cl)ccc34)c2)cc1
GI50 [1]: 2880 nM
CC50 [1, 31]: > 100000 nM
GI50 [2]: 2980 nM
CC50 [2, 31]: > 100000 nM
GI50 [3]: 1640 nM
CC50 [3, 31]: 83800 nM
GI50 [4]: 570 nM
CC50 [4, 31]: > 100000 nM
GI50 [5]: 1440 nM
CC50 [5, 31]: > 100000 nM
GI50 [6]: 1780 nM
CC50 [6, 31]: > 100000 nM
GI50 [7]: 2690 nM
CC50 [7, 31]: > 100000 nM
GI50 [8]: 3850 nM
CC50 [8, 31]: > 100000 nM
CC50 [9]: > 100000 nM
GI50 [10]: 840 nM
LC50 (concentration killing 50% of cells) [10]: > 100000 nM
GI50 [11]: 1640 nM
LC50 [11]: > 100000 nM
GI50 [12]: 2450 nM
CC50 [12, 31]: > 100000 nM
GI50 [13]: 2470 nM
CC50 [13, 31]: > 100000 nM
GI50 [14]: 1700 nM
CC50 [14, 31]: > 100000 nM
GI50 [15]: 1730 nM
CC50 [15, 31]: 23700 nM
GI50 [16]: 1790 nM
CC50 [16, 31]: > 100000 nM
GI50 [17]: 1870 nM
CC50 [17, 31]: > 100000 nM
GI50 [18]: 1320 nM
CC50 [18, 31]: > 100000 nM
GI50 [19]: 1190 nM
CC50 [19, 31]: > 100000 nM
GI50 [20]: 1440 nM
CC50 [20, 31]: > 100000 nM
GI50 [21]: 1000 nM
GI50 [22]: 2260 nM
LC50 (concentration causing 50% net cell kill) [22]: > 100000 nM
GI50 [23]: 2220 nM
CC50 [23, 31]: > 100000 nM
GI50 [24]: 1480 nM
LC50 [24]: 77700 nM
GI50 [25]: 3000 nM
CC50 [25, 31]: > 100000 nM
GI50 [26]: 1640 nM
CC50 [26, 31]: > 100000 nM
GI50 [27]: 1030 nM
GI50 [28]: 2450 nM
CC50 [28, 31]: > 100000 nM
GI50 [29]: 1910 nM
CC50 [29, 31]: > 100000 nM
GI50 [30]: 660 nM
CC50 [30, 31]: > 100000 nM
